Measured values published in ChEMBL document CHEMBL5356984 (RSC Med Chem, 2023).
Calls of active or inactive are those of the source. The calls are words filed in the database; no cut-off is given here.

What was measured:
SK-BR-3 [1] = assay: Induction of apoptosis in human SK-BR-3 cells assessed as late apoptotic cells at 10 uM incubated for 36 hrs by Annexin V/PI staining based flow cytometry (reference value: 4.95 %); type: functional
MCF7 [2] = assay: Induction of apoptosis in human MCF7 cells assessed as early apoptotic cells at 20 uM incubated for 36 hrs by Annexin V/PI staining based flow cytometry (reference value: 1.13 %); type: functional
MCF7 [3] = assay: Induction of apoptosis in human MCF7 cells assessed as necrotic cells at 20 uM incubated for 36 hrs by Annexin V/PI staining based flow cytometry (reference value: 2.30 %); type: functional
Heat shock protein HSP90 = Heat shock protein HSP90 (Homo sapiens, UniProt P07900+P08238); assay: Inhibition of HSP90 in human SK-BR-3 cells assessed as decrease in phosphorylated AKT level at 5 to 20 uM incubated for 48 hrs by Western blot analysis; type: cell-based; settings: dose 5-20 µM
Summary of the method: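 MCF-7 or SKBr3 cells were exposed for 48 h, then trypsinised, PBS-washed and lysed in RIPA buffer with phosphatase and protease inhibitors. Cleared lysate (14 000 rpm, 4 °C, 15 min) was BCA-quantified, and 20 µg protein was run on SDS-PAGE and blotted. Blots were blocked in 5% milk, incubated with primary antibodies (1:1000) overnight at 4 °C, then HRP secondary, and developed by ECL. GAPDH (1:10000) was the loading control.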

SK-BR-3 [4] = assay: Induction of apoptosis in human SK-BR-3 cells assessed as increase in cleaved pro-caspase-3 level at 10 to 20 uM incubated for 48 hrs by Western blot analysis; type: functional, cell-based; settings: dose 10-20 µM
Summary of the method: (§1)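 Cells exposed 48 h (DMSO vehicle control); trypsinized, lysed in RIPA with phosphatase/protease inhibitors; 20 μg protein on SDS-PAGE, blotted, blocked 5% milk 1 h; primary antibodies 1:1000 overnight at 4 °C, GAPDH 1:10000 as loading control; HRP secondary 1:1000–1:5000; ECL detection.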

[5] = Thermal stability of compound in boiling toluene at 120 degreeC at 1 mg/ml measured for 12 to 24 hrs by HPLC analysis; type: physicochemical; settings: time 12-24 hrs
Summary of the method: (§2)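 Compound at 1 mg mL−1 was heated in distilled boiling toluene at 120 °C for 0–24 h. Remaining percentage was measured by HPLC on a C18 column (5 µm, 4.6 × 250 mm) with MeOH/H2O gradients: 70→100% or 45→100% MeOH over 2–15 min, held at 100% to 20 min, then re-equilibrated.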

[6] = Thermal stability of compound in boiling toluene at 120 degreeC at 1 mg/ml measured for approximately 12 hrs by HPLC analysis; type: physicochemical; summary of the method: as §2
SK-BR-3 [7] = assay: Induction of apoptosis in human SK-BR-3 cells assessed as increase in cleaved PARP level at 10 to 20 uM incubated for 48 hrs by Western blot analysis; type: functional, cell-based; settings: dose 10-20 µM; summary of the method: as §1

inhibition (Heat shock protein HSP90): Active | Stability [5]: Unstable | Stability [6]: Stable
Structure (SMILES): CN1CCN(/C=C/C(=O)/C=C/c2cccc(O[Si](C)(C)C(C)(C)C)c2)CC1
Activity (SK-BR-3 [1]): 8.42% | Activity (MCF7 [2]): 3.58% | Activity (MCF7 [3]): 16.2% | Activity (SK-BR-3 [4]): Active | Activity (SK-BR-3 [7]): Active
